From ChEMBL document CHEMBL3233006 (J Med Chem, 2014)
Activity calls are given as the source filed them. The rule behind the calls is not given here.

Experiments:
[1] = target: Serine/threonine-protein kinase B-raf (Homo sapiens, UniProt P15056, V600E); experiment: Inhibition of BRAF V600E mutant (unknown origin) after 1 to 1.5 hrs by FRET-based Z'-Lyte assay
How it was run: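 Z′-Lyte FRET cascade assay in 10 μL. Incubated 1 h at room temperature, then development reagent 1 h, then stop reagent. Controls: phospho-peptide, no ATP, and 4% DMSO solution. Means of 2 independent experiments.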

cells = format: functional; settings: Homo sapiens, 68 h
SK-MEL-28 = experiment: cells; format: functional, cell-based; settings: Homo sapiens, SK-MEL-28, 68 h
[2] = target: T1, Epidermal growth factor receptor (Homo sapiens, UniProt P00533); experiment: Inhibition of EGFR (unknown origin) after 1 to 1.5 hrs by FRET-based Z'-Lyte assay
HCT-116 = experiment: Antiproliferative activity against human HCT116 cells harboring wild-type BRAF and EGFR after 68 hrs […]; format: functional, cell-based; settings: HCT-116, 68 h
HT-29 [3] = experiment: Antiproliferative activity against human HT-29 cells harboring BRAF V600E mutant and EGFR after 68 hrs […]; format: functional, cell-based; settings: HT-29, 68 h
WiDr [4] = experiment: Antiproliferative activity against human WiDr cells harboring BRAF V600E mutant and EGFR after 68 hrs […]; format: functional, cell-based
COLO 205 = experiment: Antiproliferative activity against human COLO205 cells harboring BRAF V600E mutant and EGFR after 68 hrs by MTS assay; format: functional, cell-based; settings: COLO 205, 68 h
LoVo = experiment: Antiproliferative activity against human LoVo cells harboring wild-type BRAF after 68 hrs by […]; format: functional, cell-based
Homo sapiens [5] = species: Homo sapiens; experiment: Inhibition of MAPK-mediated ERK phosphorylation at Thr202/Tyr204 in human SK-MEL-28-PR30 cells at 1 uM after 24 hrs by Western blotting analysis; format: cell-based
How it was run: (§1)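 Time-course western blot with treatment at 1.0 μM. SK-MEL-28-PR30 or WiDr cells exposed for 2, 24 and 48 h. RIPA lysates quantified by BCA, equal protein blotted on PVDF, and probed for phospho-ERK (T202/Y204), total ERK and GAPDH.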

Homo sapiens [6] = species: Homo sapiens; experiment: Inhibition of MAPK-mediated ERK phosphorylation at Thr202/Tyr204 in human SK-MEL-28-PR30 cells at 1 uM after 48 hrs by Western blotting analysis; format: cell-based; how it was run: as §1
Homo sapiens [7] = species: Homo sapiens; experiment: Effect on total ERK protein level in human SK-MEL-28-PR30 cells after 2 hrs by Western blotting analysis; format: functional, cell-based
How it was run: (§2)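 1 × 10⁶ cells seeded overnight in 6-cm dishes, then treated 2 h with 3, 1 or 0.3 μM in fresh medium; 1‰ DMSO as control. RIPA lysates, protein quantified by BCA, equal loads run on PVDF blots. Blocked 1 h at room temperature, then probed for EGFR, phospho-EGFR (Tyr1068), ERK, phospho-ERK (T202/Y204) and GAPDH.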

[8] = target: T1, Epidermal growth factor receptor; experiment: Inhibition of EGFR phosphorylation at Tyr1068 in human SK-MEL-28-PR30 cells after 2 hrs by Western blotting analysis; format: cell-based; how it was run: as §2
WiDr [9] = experiment: Inhibition of MAPK-mediated ERK phosphorylation at Thr202/Tyr204 in human WiDr cells after 2 hrs by Western blotting analysis; format: cell-based; how it was run: as §2
A-375 = experiment: Inhibition of MAPK-mediated ERK phosphorylation at Thr202/Tyr204 in human A375 cells after 2 hrs by Western blotting analysis; format: cell-based; how it was run: as §2
[10] = target: Receptor tyrosine-protein kinase erbB-2 (Homo sapiens) (UniProt P04626); experiment: Inhibition of ERBB2 (unknown origin) at 1 uM by KINOMEscan assay
How it was run: (§3)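 KINOMEscan binding screen across a panel of 456 kinases (including 395 distinct wild-type kinases), with test compound at 1.0 μM.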

WiDr [11] = experiment: Inhibition of MAPK-mediated ERK phosphorylation at Thr202/Tyr204 in human WiDr cells at 1 uM after 2 to 48 hrs by Western blotting analysis; format: cell-based; how it was run: as §1
[12] = target: T1, Epidermal growth factor receptor; experiment: Inhibition of EGFR phosphorylation at Tyr1068 in human A375 cells after 2 hrs by Western blotting analysis; format: cell-based; settings: A-375; how it was run: as §2
[13] = target: T1, Epidermal growth factor receptor; experiment: Inhibition of EGFR phosphorylation at Tyr1068 in human HT-29 cells after 2 hrs by Western blotting analysis; format: cell-based; how it was run: as §2
Homo sapiens [14] = species: Homo sapiens; experiment: Effect on total EGFR protein level in human SK-MEL-28-PR30 cells after 2 hrs by Western blotting analysis; format: functional, cell-based; how it was run: as §2
[15] = target: T1, Epidermal growth factor receptor; experiment: Inhibition of EGFR phosphorylation at Tyr1068 in human WiDr cells after 2 hrs by Western blotting analysis; format: cell-based; how it was run: as §2
Homo sapiens [16] = species: Homo sapiens; experiment: Inhibition of MAPK-mediated ERK phosphorylation at Thr202/Tyr204 in human SK-MEL-28-PR30 cells after 2 hrs by Western blotting analysis; format: cell-based; how it was run: as §2
[17] = target: Receptor tyrosine-protein kinase erbB-4 (Homo sapiens) (UniProt Q15303); experiment: Inhibition of ERBB4 (unknown origin) at 1 uM by KINOMEscan assay; how it was run: as §3
HT-29 [18] = experiment: Inhibition of MAPK-mediated ERK phosphorylation at Thr202/Tyr204 in human HT-29 cells after 2 hrs by Western blotting analysis; format: cell-based; how it was run: as §2
[19] = target: Platelet-derived growth factor receptor beta (Homo sapiens) (UniProt P09619); experiment: Inhibition of PDGFRbeta (unknown origin) at 1 uM by KINOMEscan assay; how it was run: as §3
Sequence of Platelet-derived growth factor receptor beta (Homo sapiens) (P09619 whole entry): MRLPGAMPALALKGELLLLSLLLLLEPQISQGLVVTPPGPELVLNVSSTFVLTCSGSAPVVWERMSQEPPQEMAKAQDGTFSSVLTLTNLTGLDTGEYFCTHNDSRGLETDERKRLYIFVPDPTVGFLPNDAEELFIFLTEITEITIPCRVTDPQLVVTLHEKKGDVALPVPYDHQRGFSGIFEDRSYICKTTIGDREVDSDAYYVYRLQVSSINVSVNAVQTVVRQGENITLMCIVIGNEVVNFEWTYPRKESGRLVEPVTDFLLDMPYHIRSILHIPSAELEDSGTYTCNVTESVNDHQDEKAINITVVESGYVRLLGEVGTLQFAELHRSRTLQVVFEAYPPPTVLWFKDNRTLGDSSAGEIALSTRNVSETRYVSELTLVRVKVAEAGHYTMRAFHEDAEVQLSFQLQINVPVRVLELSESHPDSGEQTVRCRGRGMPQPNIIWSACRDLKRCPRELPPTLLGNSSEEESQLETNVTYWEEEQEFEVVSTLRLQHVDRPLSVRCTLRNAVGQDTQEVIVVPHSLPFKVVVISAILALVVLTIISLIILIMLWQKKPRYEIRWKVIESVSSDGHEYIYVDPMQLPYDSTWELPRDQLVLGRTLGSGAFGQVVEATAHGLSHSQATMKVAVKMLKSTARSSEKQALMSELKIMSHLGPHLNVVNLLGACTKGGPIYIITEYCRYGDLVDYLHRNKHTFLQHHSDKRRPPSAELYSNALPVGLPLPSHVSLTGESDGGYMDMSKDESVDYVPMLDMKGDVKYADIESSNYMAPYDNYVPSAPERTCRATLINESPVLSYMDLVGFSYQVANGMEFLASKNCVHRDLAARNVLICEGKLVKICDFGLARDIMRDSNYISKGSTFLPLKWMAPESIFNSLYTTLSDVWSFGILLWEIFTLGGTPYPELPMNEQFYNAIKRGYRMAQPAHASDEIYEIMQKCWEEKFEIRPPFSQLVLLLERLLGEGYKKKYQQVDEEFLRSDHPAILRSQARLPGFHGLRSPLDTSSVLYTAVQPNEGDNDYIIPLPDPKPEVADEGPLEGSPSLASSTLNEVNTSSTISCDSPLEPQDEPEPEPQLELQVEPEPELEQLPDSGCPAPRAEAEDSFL

Sequence of Serine/threonine-protein kinase B-raf (P15056 2-766 V600E limits assumed): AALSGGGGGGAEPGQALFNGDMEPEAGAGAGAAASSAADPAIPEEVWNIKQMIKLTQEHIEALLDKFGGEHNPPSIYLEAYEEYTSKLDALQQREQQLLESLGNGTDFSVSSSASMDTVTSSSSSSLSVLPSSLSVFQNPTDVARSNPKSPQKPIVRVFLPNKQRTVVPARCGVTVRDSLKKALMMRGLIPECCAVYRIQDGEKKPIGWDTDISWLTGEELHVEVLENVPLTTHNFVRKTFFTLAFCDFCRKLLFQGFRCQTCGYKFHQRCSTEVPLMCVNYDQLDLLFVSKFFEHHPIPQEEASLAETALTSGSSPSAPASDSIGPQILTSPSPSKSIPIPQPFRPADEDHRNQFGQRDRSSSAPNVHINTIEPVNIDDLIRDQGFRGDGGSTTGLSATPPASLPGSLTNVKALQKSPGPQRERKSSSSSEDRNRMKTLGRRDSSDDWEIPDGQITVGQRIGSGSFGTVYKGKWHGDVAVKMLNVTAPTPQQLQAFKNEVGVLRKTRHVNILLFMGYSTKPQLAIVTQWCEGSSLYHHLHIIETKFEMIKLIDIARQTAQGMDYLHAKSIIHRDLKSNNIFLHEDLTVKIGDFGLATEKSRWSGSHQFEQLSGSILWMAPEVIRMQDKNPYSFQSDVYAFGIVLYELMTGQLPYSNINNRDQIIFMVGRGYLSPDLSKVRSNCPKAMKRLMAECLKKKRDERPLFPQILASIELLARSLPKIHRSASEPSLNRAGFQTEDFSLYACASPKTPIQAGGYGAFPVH
T1 sequence (P00533 whole entry): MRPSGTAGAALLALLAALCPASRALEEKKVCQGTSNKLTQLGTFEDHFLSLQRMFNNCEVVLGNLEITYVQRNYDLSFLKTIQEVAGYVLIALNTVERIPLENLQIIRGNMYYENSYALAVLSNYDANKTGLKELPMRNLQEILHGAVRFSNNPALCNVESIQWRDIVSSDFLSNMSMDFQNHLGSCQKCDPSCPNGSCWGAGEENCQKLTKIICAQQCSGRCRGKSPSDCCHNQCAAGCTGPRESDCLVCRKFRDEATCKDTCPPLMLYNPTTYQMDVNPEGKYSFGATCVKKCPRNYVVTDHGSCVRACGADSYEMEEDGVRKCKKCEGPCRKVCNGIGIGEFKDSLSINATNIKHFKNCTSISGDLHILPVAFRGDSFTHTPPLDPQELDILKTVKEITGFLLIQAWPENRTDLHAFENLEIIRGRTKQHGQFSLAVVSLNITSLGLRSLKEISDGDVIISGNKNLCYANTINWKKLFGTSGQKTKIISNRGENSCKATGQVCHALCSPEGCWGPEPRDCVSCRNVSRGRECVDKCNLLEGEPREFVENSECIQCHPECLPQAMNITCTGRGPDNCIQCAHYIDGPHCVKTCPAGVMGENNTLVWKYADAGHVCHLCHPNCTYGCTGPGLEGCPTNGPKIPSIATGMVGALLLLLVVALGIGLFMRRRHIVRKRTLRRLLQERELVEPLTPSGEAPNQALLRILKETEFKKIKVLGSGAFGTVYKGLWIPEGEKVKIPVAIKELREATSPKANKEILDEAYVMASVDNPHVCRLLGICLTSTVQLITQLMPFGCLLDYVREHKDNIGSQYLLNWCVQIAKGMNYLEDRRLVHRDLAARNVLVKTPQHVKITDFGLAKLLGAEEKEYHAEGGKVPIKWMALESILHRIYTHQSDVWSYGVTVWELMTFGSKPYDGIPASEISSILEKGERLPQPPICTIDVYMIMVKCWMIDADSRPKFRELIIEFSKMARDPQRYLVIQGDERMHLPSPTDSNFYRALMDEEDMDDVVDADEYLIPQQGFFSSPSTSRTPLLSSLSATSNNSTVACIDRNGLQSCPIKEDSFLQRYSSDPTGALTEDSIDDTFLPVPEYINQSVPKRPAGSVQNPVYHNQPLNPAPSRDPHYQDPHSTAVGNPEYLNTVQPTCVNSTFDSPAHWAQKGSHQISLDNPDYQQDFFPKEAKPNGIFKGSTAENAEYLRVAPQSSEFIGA
Sequence of Receptor tyrosine-protein kinase erbB-4 (Homo sapiens) (Q15303 whole entry): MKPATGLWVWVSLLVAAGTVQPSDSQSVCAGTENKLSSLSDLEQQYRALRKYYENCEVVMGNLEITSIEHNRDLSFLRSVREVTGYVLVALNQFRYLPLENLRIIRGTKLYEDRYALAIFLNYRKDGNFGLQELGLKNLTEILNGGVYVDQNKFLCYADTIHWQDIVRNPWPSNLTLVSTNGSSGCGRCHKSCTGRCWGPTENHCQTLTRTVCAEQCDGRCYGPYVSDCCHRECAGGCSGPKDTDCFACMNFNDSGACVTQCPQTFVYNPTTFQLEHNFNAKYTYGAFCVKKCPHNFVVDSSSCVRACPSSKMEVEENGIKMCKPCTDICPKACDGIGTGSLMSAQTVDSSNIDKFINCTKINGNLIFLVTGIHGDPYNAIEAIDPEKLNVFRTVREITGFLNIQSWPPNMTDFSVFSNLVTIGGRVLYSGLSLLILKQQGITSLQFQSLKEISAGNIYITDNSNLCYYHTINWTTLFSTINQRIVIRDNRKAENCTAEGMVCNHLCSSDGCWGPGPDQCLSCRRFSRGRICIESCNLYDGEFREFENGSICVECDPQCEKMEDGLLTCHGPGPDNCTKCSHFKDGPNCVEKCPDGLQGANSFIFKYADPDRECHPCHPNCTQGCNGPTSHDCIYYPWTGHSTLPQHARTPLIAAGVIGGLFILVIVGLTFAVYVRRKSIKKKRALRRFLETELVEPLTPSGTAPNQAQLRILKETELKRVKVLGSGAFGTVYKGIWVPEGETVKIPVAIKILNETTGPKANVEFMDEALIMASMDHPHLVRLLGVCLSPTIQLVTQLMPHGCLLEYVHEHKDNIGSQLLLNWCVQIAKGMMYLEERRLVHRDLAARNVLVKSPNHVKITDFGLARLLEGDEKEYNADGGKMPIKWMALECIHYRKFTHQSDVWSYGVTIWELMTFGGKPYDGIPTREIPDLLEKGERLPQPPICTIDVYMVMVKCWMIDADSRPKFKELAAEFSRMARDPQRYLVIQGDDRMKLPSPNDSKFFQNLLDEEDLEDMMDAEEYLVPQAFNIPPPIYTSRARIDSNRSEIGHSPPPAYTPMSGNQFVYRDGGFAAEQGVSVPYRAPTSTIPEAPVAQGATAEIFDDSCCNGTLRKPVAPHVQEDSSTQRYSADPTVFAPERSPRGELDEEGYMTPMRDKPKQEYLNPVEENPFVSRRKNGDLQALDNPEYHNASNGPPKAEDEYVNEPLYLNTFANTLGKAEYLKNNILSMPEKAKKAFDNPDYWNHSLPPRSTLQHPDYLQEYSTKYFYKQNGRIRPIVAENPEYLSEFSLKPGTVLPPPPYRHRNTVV

Structure (SMILES) | IC50 [1] [nM] | IC50 (cells) [nM] | IC50 (SK-MEL-28) [nM] | IC50 [2] [nM] | other results
CCNc1ncc(C(=O)Nc2cc(C(=O)Nc3ccc(CN4CCN(C)CC4)c(C(F)(F)F)c3)ccc2C)cn1 | 510 | 2400 | 1090 | 130 | 
Cc1ccc(C(=O)Nc2ccc(CN3CCN(C)CC3)c(C(F)(F)F)c2)cc1NC(=O)c1cncnc1 | 670 | > 20000 | > 20000 | 1920 | 
Cc1ccc(C(=O)Nc2ccc(CN3CCN(C)CC3)c(C(F)(F)F)c2)cc1NC(=O)c1ccc(O)nc1 | > 10000 | > 20000 | > 20000 | 1330 | 
CNc1ncc(C(=O)Nc2cc(C(=O)Nc3ccc(CN4CCN(C)CC4)c(C(F)(F)F)c3)ccc2C)cn1 | 290 | 2750 | > 20000 | 120 | 
Cc1ccc(C(=O)Nc2ccc(CN3CCN(C)CC3)c(C(F)(F)F)c2)cc1NC(=O)c1cnccn1 | 280 | > 20000 | > 20000 | 3900 | 
Cc1ccc(C(=O)Nc2ccc(CN3CCN(C)CC3)c(C(F)(F)F)c2)cc1NC(=O)c1ccncc1 | 110 | > 20000 | > 20000 | > 10000 | 
Cc1ccc(C(=O)Nc2ccc(CN3CCN(C)CC3)c(C(F)(F)F)c2)cc1NC(=O)c1cnc(NC2CCCCC2)nc1 | 37 | 2730 | 2380 | 47 | 
Cc1ccc(C(=O)Nc2ccc(CN3CCN(C)CC3)c(C(F)(F)F)c2)cc1NC(=O)c1ccc2[nH]ccc2c1 | 220 | 3040 | 4430 | > 10000 | 
Cc1ccc(C(=O)Nc2ccc(CN3CCN(C)CC3)c(C(F)(F)F)c2)cc1NC(=O)c1cnc(N(C)C)nc1 | 300 | 2490 | 6960 | 5540 | 
Cc1ccc(C(=O)Nc2ccc(CN3CCN(C)CC3)c(C(F)(F)F)c2)cc1NC(=O)c1ccccc1 | 240 | 5030 | 6910 | > 10000 | 
CCCS(=O)(=O)Nc1ccc(F)c(C(=O)c2c[nH]c3ncc(-c4ccc(Cl)cc4)cc23)c1F [VEMURAFENIB] |  | > 20000 | 480 |  | inhibition (Homo sapiens [5]): inactive; inhibition (Homo sapiens [6]): inactive
Cc1ccc(C(=O)Nc2ccc(CN3CCN(C)CC3)c(C(F)(F)F)c2)cc1NC(=O)c1cccnc1 | 551 | > 20000 | 14000 | 550 | 
Cc1ccc(C(=O)Nc2ccc(CN3CCN(C)CC3)c(C(F)(F)F)c2)cc1NC(=O)c1ccccn1 | 573 | 10700 | > 20000 |  | 

Compounds with a lower IC50 (cells), results first:

IC50 [1] [nM] | IC50 (cells) [nM] | IC50 (SK-MEL-28) [nM] | IC50 [2] [nM] | Structure (SMILES) | other results
290 | 1900 | 2270 | 160 | CC(C)c1ccc(C(=O)Nc2ccc(CN3CCN(C)CC3)c(C(F)(F)F)c2)cc1NC(=O)c1cnc2[nH]ccc2c1 | 
410 | 1890 | 1840 | 43 | Cc1ccc(C(=O)Nc2ccc(CN3CCN(C)CC3)c(C(F)(F)F)c2)cc1NC(=O)c1cnc(N)nc1 | 
48 | 1730 | 1070 | 680 | CN1CCN(Cc2ccc(NC(=O)c3cccc(NC(=O)c4cnc5[nH]ccc5c4)c3)cc2C(F)(F)F)CC1 | 
390 | 1440 | 2960 | 44 | Cc1ccc(C(=O)Nc2ccc(CN3CCN(C)CC3)c(C(F)(F)F)c2)cc1NC(=O)c1cnc(NC2CC2)nc1 | 
230 | 1240 | 2040 | 33 | Cc1ccc(C(=O)Nc2ccc(CN3CCN(C)CC3)c(C(F)(F)F)c2)cc1NC(=O)c1cnc(NC2CCCC2)nc1 | 
210 | 900 | 1700 | 6 | Cc1ccc(C(=O)Nc2ccc(CN3CCN(C)CC3)c(C(F)(F)F)c2)cc1NC(=O)c1cnc(Nc2ccccc2)nc1 | 
340 | 860 | 1730 | 43 | Cc1ccc(C(=O)Nc2ccc(CN3CCN(C)CC3)c(C(F)(F)F)c2)cc1NC(=O)c1cnc(NC(C)C)nc1 | 
48 | 780 | 540 | 30 | Cc1ccc(C(=O)Nc2ccc(CN3CCN(C)CC3)c(C(F)(F)F)c2)cc1NC(=O)c1cnc2[nH]ncc2c1 | IC50 (HCT-116): 1380 nM; IC50 (HT-29 [3]): 780 nM; IC50 (WiDr [4]): 1350 nM; IC50 (COLO 205): 360 nM; IC50 (LoVo): 480 nM
360 | 490 | 910 | 99 | CCc1ccc(C(=O)Nc2ccc(CN3CCN(C)CC3)c(C(F)(F)F)c2)cc1NC(=O)c1cnc2[nH]ccc2c1 | 
51 | 450 | 130 | 8 | Cc1ccc(C(=O)Nc2ccc(CN3CCN(C)CC3)c(C(F)(F)F)c2)cc1NC(=O)c1cnc2[nH]ccc2c1 | inhibition (Homo sapiens [7]): Dose-dependent effect; IC50 (HCT-116): 1330 nM; IC50 (HT-29 [3]): 480 nM; inhibition [8]: Dose-dependent effect; inhibition (WiDr [9]): Dose-dependent effect; inhibition (A-375): Dose-dependent effect; inhibition [10]: Active; inhibition (WiDr [11]): Active; IC50 (WiDr [4]): 670 nM; IC50 (COLO 205): 220 nM; inhibition [12]: Dose-dependent effect; inhibition (Homo sapiens [6]): Active; inhibition [13]: Dose-dependent effect; inhibition (Homo sapiens [14]): Dose-dependent effect; inhibition [15]: Dose-dependent effect; inhibition (Homo sapiens [16]): Dose-dependent effect; IC50 (LoVo): 170 nM; inhibition [17]: Active; inhibition (HT-29 [18]): Dose-dependent effect; inhibition [19]: Active
